ChEMBL document CHEMBL1154705, “Modulation of carcinogen metabolizing enzymes by new fused heterocycles pendant to 5,6,7,8-tetrahydronaphthalene derivatives” (Eur J Med Chem, 2010)
Active and inactive are the calls of the source. The calls are words filed in the database; no cut-off is given here.

Tests used:
Hepa-1c1c7 [1] = test: Inhibition of CYP1A in mouse Hepa-1c1c7 cells at 1 ug/ml assessed as dealkylation rate of 3-cyano-7-ethoxycoumarin; format: cell-based
[2] = Cytotoxicity against mouse Hepa-1c1c7 cells after 48 hrs by MTT assay; format: functional, cell-based
Summary of the method: (§1)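 MTT reduction assay: cells seeded at 5 x10⁴ cells/well and incubated 48 h at 37 °C with various concentrations of compounds. Formazan solubilized in acidic isopropanol.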

[3] = Antioxidant activity assessed as peroxyl radical scavenging activity by ORAC assay; format: functional
Lymphocyte [4] = test: Inhibition of methyl methanesulphonate-induced DNA damage in human lymphocyte assessed as tail length at 10 ug/ml after 1 hr before MMS challenge measured after 3 hrs by comet assay; format: functional
Lymphocyte [5] = test: Inhibition of methyl methanesulphonate-induced DNA damage in human lymphocyte assessed as inhibition of tail moment at 10 ug/ml after 1 hr before MMS challenge measured after 3 hrs by comet assay; format: functional, cell-based
[6] = Cytotoxicity against human lymphocytes after 48 hrs by MTT assay; format: functional, cell-based; conditions: lymphocyte; summary of the method: as §1
[7] = target: T1, Epoxide hydrolase 1 (Mus musculus) (UniProt Q9D379); test: Induction of mEH enzyme in mouse Hepa-1c1c7 assessed as formation of 7(29,39-dihydroxy)propoxycoumarin at 10 µg/ml after 48 hrs
T1 sequence (whole entry): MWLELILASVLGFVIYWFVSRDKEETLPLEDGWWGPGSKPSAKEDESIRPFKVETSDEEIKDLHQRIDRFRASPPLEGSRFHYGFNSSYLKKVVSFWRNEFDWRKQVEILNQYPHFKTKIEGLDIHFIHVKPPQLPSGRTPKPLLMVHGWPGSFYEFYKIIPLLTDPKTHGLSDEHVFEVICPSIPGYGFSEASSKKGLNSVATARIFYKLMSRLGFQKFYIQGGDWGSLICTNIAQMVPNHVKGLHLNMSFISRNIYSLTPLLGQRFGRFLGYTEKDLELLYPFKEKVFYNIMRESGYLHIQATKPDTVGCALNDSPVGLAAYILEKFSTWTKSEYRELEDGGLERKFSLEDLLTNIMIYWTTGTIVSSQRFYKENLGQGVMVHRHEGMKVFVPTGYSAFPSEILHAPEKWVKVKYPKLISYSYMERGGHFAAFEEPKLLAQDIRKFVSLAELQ

Hepa-1c1c7 [8] = test: Induction of GST activity in mouse Hepa-1c1c7 cells at 10 ug/ml after 48 hrs by bicinchoninic acid assay; format: cell-based
Summary of the method: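 Hepa1c1c7 cells in DMEM with 10% FBS, 37 °C, 5% CO₂, treated 48 h with compounds (DMSO diluted 1000-fold). Total GST activity read kinetically at 340 nm. Activity normalized to protein by BCA and given relative to DMSO control (100%). Four repeats, mean ± S.D.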

[9] = Antioxidant activity assessed as hydroxyl radical scavenging activity by ORAC assay; format: functional
Hepa-1c1c7 [10] = test: Antioxidant activity in mouse Hepa-1c1c7 cells assessed as increase in total thiol content at […] after 48 hrs; format: functional, cell-based
Summary of the method: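 Hepa1c1c7 cells (1 x10⁶) exposed to compounds for 48 h (DMSO vehicle diluted 1000-fold; DMSO-treated cells as comparator). Total cellular thiols measured by glutathione disulfide reductase/DTNB enzymatic cycling. Four repeats, mean ± S.D.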

| Activity [7] | Compound | inhibition (Hepa-1c1c7 [1]) [%] | IC50 [2] [µg/mL] | Activity [3] | Activity (Lymphocyte [4]) [micrometer] | Activity (Lymphocyte [5]) | IC50 [6] [µg/mL] | Activity (Hepa-1c1c7 [8]) | Activity [9] | Activity (Hepa-1c1c7 [10]) |
| --- | --- | --- | --- | --- | --- | --- | --- | --- | --- | --- |
| Active | Cc1cccc[n+]1CC(=O)c1ccc2c(c1)CCCC2.[Br-] | < 10 | > 50 | Active | 17.7 | Active | > 50 | – | – | – |
| – | COC(=O)c1c(C(=O)OC)c2ccccn2c1C(=O)c1ccc2c(c1)CCCC2 | < 10 | > 50 | – | 36.66 | – | > 50 | – | – | – |
| – | COC(=O)c1c(C(=O)OC)c2cccc(C)n2c1C(=O)c1ccc2c(c1)CCCC2 | < 10 | > 50 | – | 18.3 | Active | > 50 | Active | Active | – |
| – | COC(=O)c1c(C(=O)OC)c2cc(C)ccn2c1C(=O)c1ccc2c(c1)CCCC2 | < 10 | > 50 | – | 22.8 | Active | > 50 | – | Active | Active |
| Active | Cc1cc[n+](CC(=O)c2ccc3c(c2)CCCC3)cc1.[Br-] | < 10 | > 50 | – | 59.41 | – | > 50 | – | – | – |
| Active | O=C(C[n+]1ccccc1)c1ccc2c(c1)CCCC2.[Br-] | < 10 | > 50 | Active | 34.31 | Active | > 50 | Active | Active | Active |
| – | c1ccc2c(c1)nc1[nH]c(-c3ccc4c(c3)CCCC4)cn12 | 26.4 | > 50 | – | 17.2 | Active | > 50 | Active | – | Active |
